Compound activity as filed in PubChem BioAssay.
Hits are enriched below; roughly 2.5% of the tested compounds scored in any of these assays.
S100A4 MyoIIA: S100A4-myosin IIA interaction inhibition; P26447; 0.14% of 360,000 active; AID 652163; S100A4/TAMRA-MyoIIA peptide fluorescence polarization; inhibition, % at 10.7 µM;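 active = mean inhibition of at least 70% across replicates, with every replicate also reaching that level; inconclusive = mean inhibition reaches 70% but some replicates fall short; inactive = mean inhibition below 70%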
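Test system – S100A4 monomer (human) · Compound – single-point compound testing · Schedule – 5 min incubation before reading · Probe or stimulus – TAMRA-labelled myosin IIA heavy-chain peptide probe, 5 nM · Benchmarks – neutral control DMSO, positive control TFP · Medium – Calcium-containing HEPES buffer, pH 7.2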
E-selectin induc: E-selectin induction on HUVECs | HUVEC E-selectin immunofluorescence imaging; normalized: neutral wells 0, TNF-alpha wells 100 | 0.37% of 260,000 active | P16581 | activation, % at 7.58 µM;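 active = mean E-selectin-positive cell signal at least 10% of the positive control, reached in at least 60% of replicates, without over 20% cell loss; inconclusive = no rule given, readout overlaps actives, possibly toxicity-flagged; inactive = the rest, including those meeting only one limit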
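Assay system: HUVEC primary endothelial cells. Input: 3,000 HUVEC seeded per well. Doses: one compound dose added by pin transfer. Read-out basis: % PE-positive cells. Benchmarks: TNF-alpha high, DMSO low. Detection: immunofluorescence imaging. Buffer or medium: EGM-2, gelatin.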
SIRT5 block: sirtuin-5 (human) deacylase inhibition; Q9NXA8; Purified SirT5, succinyl-peptide AMC, trypsin-coupled fluorescence; inhibition, % at 15 µM; 1.1% of 330,000 active; in the data active = inhibition above about 15%; inconclusive = no clear call, values can overlap the other calls
Target sequence (Q9NXA8 whole entry, looked up): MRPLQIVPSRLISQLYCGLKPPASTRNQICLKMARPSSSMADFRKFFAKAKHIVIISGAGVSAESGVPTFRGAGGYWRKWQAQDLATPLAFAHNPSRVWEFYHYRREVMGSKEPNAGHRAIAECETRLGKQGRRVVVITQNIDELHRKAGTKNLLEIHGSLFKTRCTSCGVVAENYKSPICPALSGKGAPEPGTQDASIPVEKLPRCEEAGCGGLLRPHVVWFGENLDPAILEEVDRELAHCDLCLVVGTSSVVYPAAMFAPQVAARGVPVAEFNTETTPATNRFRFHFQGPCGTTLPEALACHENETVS
FGF22 binding: shifts melting point of recombinant human FGF22 | Q9HCT0 | recombinant FGF22 thermal shift, SYPRO orange fluorescence; percent of sucrose octasulfate shift, DMSO zero | activity (Tm shift, normalised), % at 9.99 µM | 1.5% of 340,000 active;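 active = mean Tm shift, scaled 0 neutral to 100 positive control, at about 1.3% or above, every replicate too, limit read from the data; inconclusive = no clear call, values can overlap the other calls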
Target sequence (Q9HCT0 whole entry, looked up): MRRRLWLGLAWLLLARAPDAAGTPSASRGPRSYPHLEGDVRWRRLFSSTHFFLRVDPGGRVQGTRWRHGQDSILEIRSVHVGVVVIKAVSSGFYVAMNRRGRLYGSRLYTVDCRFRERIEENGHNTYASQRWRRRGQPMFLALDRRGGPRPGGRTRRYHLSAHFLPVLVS
miR-122 sensor: miR-122 inhibition in Huh7 cells; Huh7 miR-122 Renilla luciferase sensor, 48 h; neutral wells = 0, positive control = 100; activation (reporter increase), % at 12.5 µM; 0.3% of 340,000 active; AID 602342;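 active = mean replicate activation score at least 90 and every replicate individually at or above 90; inconclusive = only one of the two criteria met; inactive = neither criterion met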;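 also: higher luciferase means less miR-122 activity so hits act as miR-122 inhibitors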
* = called active by the depositor; ? = inconclusive; · = no result given; [ ] = remark or other dose.

SMILES	S100A4 MyoIIA	E-selectin induc	SIRT5 block	FGF22 binding	miR-122 sensor
CN(C)C(=O)C[C@@H]1CC[C@@H]2[C@H](COc3ccc(NC(=O)C4CCCC4)cc3C(=O)N2C)O1	15	0	-1	·	·
Cc1noc(C)c1NC(=O)N[C@@H]1CC[C@H](CC(=O)NCCCN(C)C)O[C@@H]1CO	10	-1	1	0	5[16.7 µM]
COC(=O)c1ccc(CO/N=C/c2ccc(OC)cc2)o1	-58	·	1	44*	·
CCS(=O)(=O)N1CCCCN2[C@H](CO)[C@H](c3ccc(C#Cc4ccccc4OC)cc3)[C@@H]2C1	-11	0	10	0	8[16.7 µM]
CC(=O)N(C)C[C@@H]1Oc2cc(C#Cc3ccccc3F)ccc2S(=O)(=O)N([C@H](C)CO)C[C@@H]1C	6	0	1	0	0[16.7 µM]
C/C(=N/NC(=O)CNC(=O)CCc1ccccc1)c1ccc(Cl)c(Cl)c1	-2	0	16*	0	·
COc1ccccc1NC(=O)N1CC[C@@H]2[C@@H](CO)N(C)c3ccc(-c4cccc(F)c4)cc3[C@@H]21	5	2	1	-1	5[16.7 µM]
Nc1ccc(C(=O)OCC(=O)N2CCOCC2)cc1[N+](=O)[O-]	-3	·	0	43*	-6
C[C@@H]1CN([C@H](C)CO)C(=O)c2cccc(NC(=O)Nc3ccc(F)cc3)c2O[C@H]1CN(C)Cc1ccncc1	2	40*	·	0	2[16.7 µM]
C[C@H]1c2cccc(O)c2C(O)=C2C(=O)[C@]3(O)C(O)=C(C(N)=O)C(=O)[C@@H](N(C)C)[C@@H]3[C@@H](O)[C@@H]21	·	·	·	·	7
CCN(CC)CCNC(=S)Nc1ccc2nc(N3CCN(CC)CC3)cc(C)c2c1	-12	0	-3	0	·
C/C(=N\Nc1ncc(Cl)cc1Cl)c1ccc2c(c1)OCO2	0	·	25*	0	·
Cc1cc(C)cc(C(O)c2ncc(-c3ccccc3C)[nH]2)c1 (stereo not given)	-14	2	-2	0	·
Cc1cccc(NC(=O)C(=O)NCCCN2CCOCC2)c1	-5	·	-4	43*	·
c1ccc(-c2ccccc2OCCOCCN2CCNCC2)cc1	5	39*	-1	0	·
CCOC(=O)c1sc(NC(=O)C2CCC2)cc1C	0	·	0	43*	-12
CN(C(=O)CSc1nc2ccccc2s1)c1c(N)n(Cc2ccccc2)c(=O)[nH]c1=O	1	-1	1	43*	5
COC(=O)C(C(=O)Nc1ccccc1C)C1CCCC1 (stereo not given)	·	·	·	·	2
COc1cccc(-c2nc(-c3ccccc3)[nH]c(=O)c2C#N)c1	·	·	·	·	-3
O=S(=O)(O)c1cc(O)c(N=Nc2ccc(O)cc2O)c2ccccc12	19	65*	31*	0	-5
C[C@H](CO)N1C[C@H](C)[C@H](CN(C)C(=O)c2ccc(F)cc2)Oc2cc(C3=CCCCC3)ccc2S1(=O)=O	4	-1	11	0	11[16.7 µM]
c1ccc(-c2n[nH]c3c2CCC3)cc1	·	·	·	·	2
C#CCN([C@H](/C=C/C1CC1)[C@@H](O)Cc1ccccc1)[C@@H](Cc1ccccc1)C(=O)OC	8	·	2	0	·
COCC(=O)Nc1ccc2c(c1)C(=O)N(C)[C@H]1CC[C@@H](CC(=O)O)O[C@H]1CO2	·	0	·	0	262*[16.7 µM]
COCC(=O)Nc1ccc2c(c1)C(=O)N(C)[C@@H]1CC[C@@H](CC(=O)NC3CCCC3)O[C@@H]1CO2	·	0	·	0	-60[16.7 µM]
Cc1occc1C(=O)N/N=C/C=C/c1ccccc1	-1	·	3	43*	·
